Experimental data published in paper PMC3401279 (ACS Chemical Biology, 2012).
“Also recorded” adds a separate entry of the source.

What was measured:
TAAR5 = details: cited from earlier work
[1] = system: mTAAR7e-YC (mTAAR7e S132Y, S133C); experiment: cellular reporter gene assay, mutant mTAAR7e-YC; format: cell-based, mouse; details: mutant versus mTAAR7e; for decreased affinity of mTAAR7e-YC: decrease
rTAAR7d = molecular target: T1, rTAAR7d (Rattus norvegicus, UniProt Q923X5); experiment: cAMP-dependent CRE-SEAP reporter gene assay in transfected HEK293 cells, rTAAR7d; format: cell-based; details: ligand 10 μM
T1 sequence (Q923X5 1-358): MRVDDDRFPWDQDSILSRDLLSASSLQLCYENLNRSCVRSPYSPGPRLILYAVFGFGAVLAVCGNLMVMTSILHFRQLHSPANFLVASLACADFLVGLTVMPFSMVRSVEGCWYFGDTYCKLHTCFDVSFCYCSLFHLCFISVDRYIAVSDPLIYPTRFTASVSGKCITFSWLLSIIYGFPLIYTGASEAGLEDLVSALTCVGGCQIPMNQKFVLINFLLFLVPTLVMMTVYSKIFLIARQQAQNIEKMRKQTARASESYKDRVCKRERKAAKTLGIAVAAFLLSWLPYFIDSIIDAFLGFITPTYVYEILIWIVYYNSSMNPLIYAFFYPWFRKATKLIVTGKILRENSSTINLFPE
In short: (§1)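 HEK293 cells were co-transfected with a TAAR plasmid and a cAMP-dependent secreted alkaline phosphatase reporter (CRE-SEAP). Receptors were expressed both unmodified and as fusions with an N-terminal bovine rhodopsin sequence (Rho tag) that aids surface expression. Transfected cells were incubated with test compound at 10 μM. Secreted phosphatase activity was quantified with a fluorescent substrate as the activation read-out. Triplicates ± s.d.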

mTAAR7b = molecular target: T2, mTAAR7b (Mus musculus, UniProt Q5QD11); experiment: cAMP-dependent CRE-SEAP reporter gene assay in transfected HEK293 cells, mTAAR7b; format: cell-based; details: ligand 10 μM
T2 sequence (Q5QD11 1-358): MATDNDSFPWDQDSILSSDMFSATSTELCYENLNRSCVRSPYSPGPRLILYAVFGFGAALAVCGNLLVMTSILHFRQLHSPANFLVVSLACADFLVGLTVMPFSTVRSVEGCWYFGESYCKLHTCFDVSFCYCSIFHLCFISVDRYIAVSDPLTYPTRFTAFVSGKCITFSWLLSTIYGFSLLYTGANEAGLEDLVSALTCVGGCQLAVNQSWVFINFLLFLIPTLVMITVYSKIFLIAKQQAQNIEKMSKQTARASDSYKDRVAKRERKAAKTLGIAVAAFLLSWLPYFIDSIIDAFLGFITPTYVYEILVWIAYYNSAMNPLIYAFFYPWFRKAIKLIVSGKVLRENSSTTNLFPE
In short: as §1

mTAAR7f = molecular target: T3, mTAAR7f (Mus musculus, UniProt Q5QD08); experiment: cAMP-dependent CRE-SEAP reporter gene assay in transfected HEK293 cells, mTAAR7f; format: cell-based; details: ligand 10 μM
T3 sequence (Q5QD08 1-358): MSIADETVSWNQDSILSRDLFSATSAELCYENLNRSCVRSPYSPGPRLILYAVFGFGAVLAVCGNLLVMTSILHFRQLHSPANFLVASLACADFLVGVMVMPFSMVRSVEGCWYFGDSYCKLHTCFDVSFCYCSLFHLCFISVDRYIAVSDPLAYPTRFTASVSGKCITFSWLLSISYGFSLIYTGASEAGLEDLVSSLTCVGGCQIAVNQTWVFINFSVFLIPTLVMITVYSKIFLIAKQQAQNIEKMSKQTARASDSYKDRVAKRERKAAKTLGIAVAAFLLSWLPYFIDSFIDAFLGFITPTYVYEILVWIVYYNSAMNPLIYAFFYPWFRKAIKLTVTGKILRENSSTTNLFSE
In short: as §1

rTAAR7b = molecular target: T4, rTAAR7b (Rattus norvegicus, UniProt Q923X8); experiment: cAMP-dependent CRE-SEAP reporter gene assay in transfected HEK293 cells, rTAAR7b; format: cell-based; details: ligand 10 μM
T4 sequence (Q923X8 1-358): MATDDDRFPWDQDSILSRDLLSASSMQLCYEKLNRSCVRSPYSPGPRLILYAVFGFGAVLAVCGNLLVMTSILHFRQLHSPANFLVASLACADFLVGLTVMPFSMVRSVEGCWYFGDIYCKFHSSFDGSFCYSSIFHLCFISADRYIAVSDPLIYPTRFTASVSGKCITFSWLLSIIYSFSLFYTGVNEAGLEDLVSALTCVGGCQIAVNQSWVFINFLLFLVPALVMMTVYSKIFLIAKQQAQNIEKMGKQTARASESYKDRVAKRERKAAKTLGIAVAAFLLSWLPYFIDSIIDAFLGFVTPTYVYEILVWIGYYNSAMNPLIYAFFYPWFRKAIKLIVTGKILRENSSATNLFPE
In short: as §1

mTAAR7e = molecular target: T5, mTAAR7e (Mus musculus, UniProt Q5QD09); experiment: cAMP-dependent CRE-SEAP reporter gene assay in transfected HEK293 cells, mTAAR7e; format: cell-based; details: ligand 10 μM
T5 sequence (Q5QD09 1-358): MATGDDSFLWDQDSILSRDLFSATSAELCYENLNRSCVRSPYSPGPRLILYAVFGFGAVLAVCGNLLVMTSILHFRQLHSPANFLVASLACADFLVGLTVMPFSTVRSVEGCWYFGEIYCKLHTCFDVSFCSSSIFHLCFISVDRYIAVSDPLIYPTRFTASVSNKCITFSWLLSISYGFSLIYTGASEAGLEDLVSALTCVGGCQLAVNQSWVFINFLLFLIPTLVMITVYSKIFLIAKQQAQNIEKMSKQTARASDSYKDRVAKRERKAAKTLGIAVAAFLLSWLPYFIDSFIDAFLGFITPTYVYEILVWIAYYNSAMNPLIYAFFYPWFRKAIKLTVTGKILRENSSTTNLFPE
In short: as §1

[2] = system: mTAAR7f-SS (mTAAR7f Y132S, C133S); experiment: cellular reporter gene assay, mutant mTAAR7f-SS; format: cell-based, mouse; details: mutant versus mTAAR7f, increase
rTAAR7h = molecular target: T6, rTAAR7h (Rattus norvegicus, UniProt Q923Y4); experiment: cAMP-dependent CRE-SEAP reporter gene assay in transfected HEK293 cells, rTAAR7h; format: cell-based; details: ligand 10 μM
T6 sequence (Q923Y4 1-358): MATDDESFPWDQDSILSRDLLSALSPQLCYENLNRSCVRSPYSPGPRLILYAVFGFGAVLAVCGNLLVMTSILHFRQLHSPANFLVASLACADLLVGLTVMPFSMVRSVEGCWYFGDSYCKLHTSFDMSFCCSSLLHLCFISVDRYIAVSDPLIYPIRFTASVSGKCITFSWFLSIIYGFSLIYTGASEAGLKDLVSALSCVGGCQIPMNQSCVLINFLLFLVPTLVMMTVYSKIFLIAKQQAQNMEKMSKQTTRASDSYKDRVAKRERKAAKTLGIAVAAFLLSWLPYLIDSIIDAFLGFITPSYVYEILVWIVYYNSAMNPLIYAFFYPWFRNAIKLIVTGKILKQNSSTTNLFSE
In short: as §1

TAAR4 = details: cited from earlier work
rodents = details: carnivore odor; cited from earlier work

CN(C)C [ligand 4, trimethylamine]
TAAR5 agonist (TAAR5): agonist

CN(C)C1CCCCC1 [ligand 10, N,N-dimethylcyclohexylamine]
enhanced affinity of mTAAR7e-YC ([1]; increase): > 1,000 fold
activation of rTAAR7d (reporter response) (rTAAR7d): respond; also recorded: activated
activation of mTAAR7b (reporter response) (mTAAR7b): respond; also recorded: activated
activation of mTAAR7f (reporter response) (mTAAR7f): respond; also recorded: activated
activation of rTAAR7b (reporter response) (rTAAR7b): respond; also recorded: activated

CN(C)CCc1ccccc1 [ligand 6, N,N-dimethyl-2-phenylethylamine]
activation of mTAAR7e (reporter response) (mTAAR7e): respond; also recorded: activated
increases in affinity of mTAAR7f-SS [2]: > 1,000 fold
decreased affinity of mTAAR7e-YC [1]: > 1,000 fold
activation of rTAAR7h (reporter response) (rTAAR7h): respond; also recorded: activated

COc1ccc2[nH]cc(CCN(C)C)c2c1 [ligand 7, 5-methoxy-N,N-dimethyltryptamine]
increases in affinity of mTAAR7f-SS [2]: > 1,000 fold
decreased affinity of mTAAR7e-YC [1]: > 1,000 fold

NCCc1ccccc1 [ligand 3, 2-phenylethylamine]
TAAR4 agonist (TAAR4): agonist
behavioral effect of odor on rodents (rodents): repels rodents
